# Measurements as given in ChEMBL document CHEMBL4513216, “Probing the Open Global Health Chemical Diversity Library for Multistage-Active Starting Points for Next-Generation Antimalarials” (ACS Infect Dis, 2020).
# Test: Toxicity liver stage against HepG2, at 10uM
# Type: cell-based
# Parameters: test concentration 10 uM, cell line HepG2-A16-CD81EGFP
# Conditions: human, HepG2-A16-CD81EGFP cells; read-out: INHIBITION
# Method in brief: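 Uninfected HepG2-A16-CD81EGFP cells, 3 × 10^3 per well, 1536-well, plated on prespotted compound at 10 μM final, parasite-free screening media added to match infected plates; puromycin 10 μM positive, DMSO 0.5% negative; run in parallel with 48 h PbLuc assay at 37 °C, 5% CO2; viability by CellTiter-Glo luminescence, normalized to controls.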
row,SMILES,cytotoxicity at 10 µM
1,CC(CNC(=O)Nc1ccc(C#N)cc1)N1CCc2ccccc21 (configuration not stated),-5.71%
2,Cc1ccc(S(=O)(=O)n2ccn(C(=O)CC(C)C)c2=O)cc1,11.2%
3,CC(C)=CCC/C(C)=C\CNCc1ccco1,-12.6%
4,CCOC(=O)N1CCN(C(=O)c2sc(-c3ccccc3F)nc2C)CC1,20%
5,Cc1c(Br)cnn1C(C)C(=O)Nc1nncs1 (configuration not stated),-4.61%
6,CC(C)N1CCC2(CC1)C[C@@H](O)[C@H](c1ccccc1)NC2=O,-16.7%
7,CN(C)C(=O)c1cn[nH]c1C1(C)CCCN(Cc2ccccn2)C1 (configuration not stated),4.68%
8,Cn1nc(C2CCCN2)c2c(C(=O)NC3CC3)cc(C3CC3)nc21 (configuration not stated),15.3%
9,O=C(O)c1ccccc1CN1CCC2(Cc3ccccc3CNC2=O)C1 (configuration not stated),8.21%
10,CCCC(=O)N1Cc2ccccc2CC2(CCN(C)C2)C1 (configuration not stated),2.71%
11,CCNc1ncnc2c1CN(C1CCCNCC1)C(=O)CN2C (configuration not stated),5.5%
12,COC(=O)c1ccc(N2CCN(C(=O)CC(F)(F)F)C(C)C2)cc1 (configuration not stated),4.42%
13,CC(=O)NCc1ccc(C(=O)N2CCCC(n3cncn3)C2)o1 (configuration not stated),17.1%
14,O=C(O)CCN(Cc1ccc(F)c(F)c1)C(=O)C1CC1,1.04%
15,CC(NC(=O)Nc1nccs1)C(=O)NC1CCCC1 (configuration not stated),1.87%
16,Cc1csc(CCCNC(C)CC(=O)Nc2ccc(F)cc2)n1 (configuration not stated),1.52%
17,Cc1cccc(C(=O)N2CCN(S(C)(=O)=O)[C@@H](C)C2)c1C,3.46%
18,COc1cccc(CNCCc2cc(F)cc3c2OCOC3)c1,-23.1%
19,COCCC1COC2(CCN(C(=O)c3ccccc3)CC2)C1 (configuration not stated),-87.5%
20,Cc1nc(NCC2CC2)nc2c1COCC21CCN(CC(=O)N(C)C)C1 (configuration not stated),-78.5%
21,COCCO[C@H]1CCN(C(=O)c2ccsc2)[C@H]1Cc1ccncc1,-75.4%

row,SMILES,cytotoxicity at 10 µM
1,Cc1noc(C)c1CN1CC[C@H]2C[C@H](c3nccs3)O[C@@H]2C1,-70.7%
2,c1ccc(CO[C@H]2CC[C@H]3[C@H]2OCCN3CCN2CCCCC2)nc1,-7.16%
3,CO[C@@H]1CO[C@@]2(CCCN(S(=O)(=O)c3ccccc3)C2)C1,-79.8%
4,CC1=N[C@@]2(CC[C@@H]3CN(S(=O)(=O)CC(C)C)C[C@@H]32)C(=O)N1CC(C)C,-1.34%
5,CS(=O)(=O)N1CCC(c2nnc3ccc(C(=O)N4CCCC4)cn23)C1 (configuration not stated),1.47%
6,COCCN(C)C(C(=O)O)c1ccc(F)c(Cl)c1 (configuration not stated),12.2%
7,CN(CCO)C[C@@H]1CN(C(=O)Cc2ccc3ccccc3c2)C[C@@H]1CO,-1.96%
8,Cn1ccnc1-c1cn(CCc2nnc(N)s2)nn1,-4.3%
9,COC(=O)c1cc(OCC2CCC2)cc(C(=O)NCC(C)(C)O)c1,4.01%
10,CNC(=O)CNCC1(O)CCCN(Cc2ccc(F)c(F)c2)C1=O (configuration not stated),-9.88%
11,COc1ccc2c(CN3CCCN(Cc4ccncc4)CC3)n[nH]c2c1,-4.32%
12,COC(=O)CNCC1(O)CCCN(Cc2cccc(F)c2F)C1=O (configuration not stated),-6.87%
13,C[C@@H]1CN(CCOCc2ccccc2)CC[C@@]1(O)C1CCC1,1.4%
14,COc1ccc2c(CN3CCN(Cc4cccc(F)c4)CC3)n[nH]c2c1,-1.86%
15,CSCC1CCN(c2nc(N)ncc2C)CC1,-5.2%
16,Cc1ccc(CN2C(=O)OCC2CO)c2ccccc12 (configuration not stated),-5.21%
17,O=C(O)c1ccnc(-c2ccnc(N3CCC4(CCO4)CC3)n2)c1,-10.7%
18,CCc1nnc(CN2CCN(c3cccc(OC)c3)C(=O)C2)o1,18.4%
19,CN(Cc1ccccn1)C(C(=O)O)c1ccc2c(c1)OCO2 (configuration not stated),1.16%
20,CN1CCN(C(=O)C2CN(Cc3cc4ccccc4o3)CCN2)CC1 (configuration not stated),-8.2%
21,Cn1ccc2ccc(C(=O)N3CCN(C(=O)N4CCOCC4)CC3)cc21,-21.1%

row,SMILES,cytotoxicity at 10 µM
1,Cc1noc(C)c1CN1CC2(CCN(C(=O)c3cscn3)CC2)CC1=O,-8.86%
2,COc1ccc(-n2nnc(C(=O)NC(C)C)c2C2CC2)cc1,-14.7%
3,CNC(=O)c1cccc(C2CNCCN2C(C)=O)c1 (configuration not stated),0.384%
4,CN1CCN(C2CCN(CCOc3ccccc3)CC2)C1=O,-2.15%
5,CCn1cc(CN2CCCN(C(=O)CCN3CCCC3=O)CC2)cn1,0.428%
6,Cc1ccsc1CNC(=O)CCc1c(C)nc2cc(O)nn2c1C,-7.01%
7,CC1CCN(CCNC(=O)c2scnc2Cl)CC1,-4.2%
8,COc1c(CNC2CCN(c3ccccn3)CC2)c(C(C)C)nn1C,-8.06%
9,CCCc1nc(C(C)(C)NC(=O)C2CC(=O)N(C3CC3)C2)no1 (configuration not stated),-4.41%
10,CCc1nc(C2CCCN2C(=O)CCc2nc(C(C)(C)C)no2)no1 (configuration not stated),-0.819%
11,Cc1cnn(CC(=O)N2CCC(Nc3ccc(C)nn3)CC2)c1,-21.2%
12,Cc1cc(CN2CCCC(c3cc(C(F)(F)F)[nH]n3)C2)no1 (configuration not stated),-0.674%
13,NC(=O)CN1CCCN(C(=O)Cc2ccc3c(c2)OCCO3)CC1,0.169%
14,Cc1cc(NC(=O)NCC2COc3ccccc3C2)no1 (configuration not stated),-9.47%
15,Cc1cn2c(n1)CCC(NC(=O)c1[nH]ncc1Br)C2 (configuration not stated),-6.49%
16,FC(F)(F)COCCN1CCOC(Cn2cccn2)C1 (configuration not stated),-6.1%
17,O=C(O)c1cc(S(=O)(=O)Nc2cc(F)cc(F)c2)cc2c1OCCO2,-12.6%
18,Cc1nc(C)n(CC2CCCN2CC(=O)Nc2cc(C)on2)n1 (configuration not stated),-2.11%
19,c1cc(CNCC2CNc3ccnn3C2)cc(OC2CCCCC2)n1 (configuration not stated),-8.78%
20,CC(C)Cc1cc(NC(=O)c2ccc(=O)[nH]n2)n(C)n1,-10.1%
21,NC(=O)NCC1CCCCN1C(=O)c1cccc(C(F)(F)F)c1 (configuration not stated),-7.32%

row,SMILES,cytotoxicity at 10 µM
1,COCCCNC(=O)CN(C)C(=O)c1cc(C)ccc1O,-6.81%
2,O=C(Nc1ccc(CCN2CCC(O)CC2)cc1)C1CCOCC1,-8.08%
3,CC(C)(C)c1nnc(CN2CCOC(Cn3cncn3)C2)o1 (configuration not stated),-1.5%
4,Cc1cc(C)n(CC2CN(Cc3cscn3)CCO2)n1 (configuration not stated),-2.68%
5,CC(C)Oc1ncccc1CNC(=O)N1CCC(C(N)=O)C1 (configuration not stated),-6.08%
6,Cc1ccc(C2CCCN2Cc2nc3c(cnn3C)c(=O)[nH]2)cc1C (configuration not stated),-0.858%
7,CCN(CC1CCCO1)C(=O)Nc1ccc(F)cc1OC (configuration not stated),-8.98%
8,COCCCN1CCc2cncnc2C1,-9.68%
9,Cc1noc(Cl)c1CCC(=O)N1CCc2sccc2C1,2.65%
10,CC(NCc1ccc(F)cc1)c1ccc(OCC(=O)NC2CC2)cc1 (configuration not stated),3.99%
11,Cc1nc(C)n(C2CCCN(C(=O)c3csc(C(C)C)n3)C2)n1 (configuration not stated),-1.72%
12,COc1ccc(CN2CCN(C(C)c3nc(C4CC4)no3)CC2)cc1 (configuration not stated),4.31%
13,COc1ccc(CC(=O)N2CCN(c3nccn3C)CC2)cc1,5.06%
14,COc1ccc(CN2CCn3cc(CN4CCN(C)CC4)nc3C2)cc1,-0.00161%
15,COCCN1CCO[C@H]2CN(Cc3cc[nH]n3)C[C@H]21,-105%
16,Fc1cnc(N2CCCC3(CCN(Cc4ccoc4)C3)C2)nc1 (configuration not stated),-80.6%
17,O=C(c1ccncc1)N1CCC2(CCCN(c3ncc(F)cn3)C2)C1 (configuration not stated),-105%
18,Cn1cc(CCC(=O)N2C[C@@H]3CC[C@H]2CN(Cc2cccnc2)C3)cn1,-12.4%
19,Cc1nc[nH]c1CN1C[C@H]2CC[C@@H](C1)N(C(=O)CCn1cncn1)C2,1.15%
